A value given as a limit tells only on which side of the number the result lay.

Serotonin 2 (5-HT2) receptor (Rattus norvegicus), sequence (P08909 whole entry, looked up): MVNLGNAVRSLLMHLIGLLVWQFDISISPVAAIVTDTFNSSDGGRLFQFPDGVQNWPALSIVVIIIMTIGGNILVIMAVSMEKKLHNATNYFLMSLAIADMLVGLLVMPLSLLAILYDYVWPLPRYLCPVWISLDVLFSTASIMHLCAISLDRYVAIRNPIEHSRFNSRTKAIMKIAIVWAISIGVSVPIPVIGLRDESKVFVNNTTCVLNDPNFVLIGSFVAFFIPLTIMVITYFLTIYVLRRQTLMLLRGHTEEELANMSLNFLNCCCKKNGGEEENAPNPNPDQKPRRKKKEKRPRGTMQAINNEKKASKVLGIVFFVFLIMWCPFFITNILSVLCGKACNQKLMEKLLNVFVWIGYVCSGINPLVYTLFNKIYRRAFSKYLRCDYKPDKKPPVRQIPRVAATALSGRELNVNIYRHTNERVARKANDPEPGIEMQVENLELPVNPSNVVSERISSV
Serotonin 2 (5-HT2) receptor (Rattus norvegicus), sequence (P14842 whole entry, looked up): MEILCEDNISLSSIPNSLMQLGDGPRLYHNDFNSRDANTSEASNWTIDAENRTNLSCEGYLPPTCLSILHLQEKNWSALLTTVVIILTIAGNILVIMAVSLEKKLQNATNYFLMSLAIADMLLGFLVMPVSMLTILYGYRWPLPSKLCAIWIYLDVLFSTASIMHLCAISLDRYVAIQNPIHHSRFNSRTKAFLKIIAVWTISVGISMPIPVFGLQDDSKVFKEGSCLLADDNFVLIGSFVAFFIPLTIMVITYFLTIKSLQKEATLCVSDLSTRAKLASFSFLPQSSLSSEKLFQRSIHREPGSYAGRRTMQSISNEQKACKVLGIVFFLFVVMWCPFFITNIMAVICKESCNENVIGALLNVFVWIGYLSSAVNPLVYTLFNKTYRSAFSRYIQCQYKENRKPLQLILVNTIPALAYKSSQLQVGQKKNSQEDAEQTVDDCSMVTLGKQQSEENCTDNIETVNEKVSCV
Serotonin 2 (5-HT2) receptor (Rattus norvegicus), sequence (P30994 whole entry, looked up): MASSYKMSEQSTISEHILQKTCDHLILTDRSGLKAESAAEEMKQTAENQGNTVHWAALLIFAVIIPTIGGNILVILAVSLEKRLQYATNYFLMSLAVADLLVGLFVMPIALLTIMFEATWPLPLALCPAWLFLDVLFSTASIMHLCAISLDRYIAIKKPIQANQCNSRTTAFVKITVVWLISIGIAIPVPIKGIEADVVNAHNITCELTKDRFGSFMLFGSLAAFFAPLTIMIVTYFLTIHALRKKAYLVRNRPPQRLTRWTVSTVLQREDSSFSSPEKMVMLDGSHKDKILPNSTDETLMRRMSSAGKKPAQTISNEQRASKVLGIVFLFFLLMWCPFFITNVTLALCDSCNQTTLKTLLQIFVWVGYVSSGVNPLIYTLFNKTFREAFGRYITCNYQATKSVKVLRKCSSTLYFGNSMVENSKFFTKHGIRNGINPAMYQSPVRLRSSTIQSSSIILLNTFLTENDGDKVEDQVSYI

The assay deals with Serotonin 2 (5-HT2) receptor (Rattus norvegicus) (UniProt P30994+P08909+P14842). The assay is described as follows: Antagonistic activity against (5-hydroxytryptamine 2 receptor) serotonin-induced contractions in the rat jugular vein. It is filed as functional. The procedure, abridged:
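Isolated jugular vein segments mounted on two L-shaped needles, one tied to a transducer, in organ baths with 10 mL modified Krebs bicarbonate solution; 1-2 h equilibration. Control cumulative serotonin contraction curves were recorded, then the antagonist was incubated 1 h and the curves repeated, one antagonist concentration per tissue. K_B = [B]/(dose ratio − 1), using serotonin ED50 ratios; reported as −log K_B.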
Turning to `CN1C[C@H](C(=O)NC2CCCCC2)C[C@@H]2c3cccc4c3c(cn4C3CCCC3)C[C@H]21`, the -Log KB was < 7.

Compound `CCCn1cc2c3c(cccc31)[C@H]1C[C@@H](C(=O)NC3CCCCC3)CN(C)[C@@H]1C2` displayed a -Log KB of 8.

For the compound `CCn1cc2c3c(cccc31)[C@H]1C[C@@H](C(=O)NC3CCCC3)CN(C)[C@@H]1C2`, the -Log KB came to 9.8.

Take `CN1C[C@H](C(N)=O)C[C@@H]2c3cccc4[nH]cc(c34)C[C@H]21`: the -Log KB was 7.

On to `CN1C[C@H](c2nnnn2C2CCCCC2)C[C@@H]2c3cccc4c3c(cn4C)C[C@H]21`, for which the -Log KB is < 7.

On to `CN1C[C@H](CC(=O)NC2CCCCC2)C[C@@H]2c3cccc4[nH]cc(c34)C[C@H]21`, for which the -Log KB is 8.05.

With `COC1CCC(C(=O)N[C@@H]2C[C@@H]3c4cccc5c4c(cn5C(C)C)C[C@H]3N(C)C2)CC1` (stereo partly specified), the -Log KB worked out at 9.64.

As to `CN1C[C@H](CC(=O)NC2CCCCC2)C[C@@H]2c3cccc4c3c(cn4C)C[C@H]21`, the -Log KB came out at 8.97.

`CN1C[C@H](C(=O)NC2CCCCC2)C[C@@H]2c3cccc4c3c(cn4C)C[C@H]21` came in with a -Log KB of 9.7.

`CCCCn1cc2c3c(cccc31)[C@H]1C[C@@H](C(=O)NC3CCCCC3)CN(C)[C@@H]1C2` had a -Log KB of 7.5.

Consider `CN1C[C@H](c2nnnn2C2CCCCC2)C[C@@H]2c3cccc4[nH]cc(c34)C[C@H]21`, for which the -Log KB was < 6.52.

In the case of `CCn1cc2c3c(cccc31)[C@H]1C[C@@H](C(N)=O)CN(C)[C@@H]1C2`, the -Log KB is 8.44.

Regarding `CC(C)n1cc2c3c(cccc31)[C@H]1C[C@@H](c3nnnn3C3CCCCC3)CN(C)[C@@H]1C2`, the -Log KB is < 8.

Take `CCC(CC)n1cc2c3c(cccc31)[C@H]1C[C@@H](C(=O)NC3CCCC3)CN(C)[C@@H]1C2`: the -Log KB worked out at 7.3.

Regarding `CC(C)n1cc2c3c(cccc31)[C@H]1C[C@@H](C(=O)NC3CCCCC3)CN(C)[C@@H]1C2`, the -Log KB stood at 9.67.

With `CCC(CC)n1cc2c3c(cccc31)[C@H]1C[C@@H](C(=O)NC3CCCCC3)CN(C)[C@@H]1C2`, the -Log KB came out at 7.8.

Regarding `C=CCn1cc2c3c(cccc31)[C@H]1C[C@@H](C(=O)NC3CCCCC3)CN(C)[C@@H]1C2`, the -Log KB was found to be 8.15.

`CN1C[C@H](C(=O)NC2CCCC2)C[C@@H]2c3cccc4[nH]cc(c34)C[C@H]21`: the -Log KB came out at 8.87.

`CC(C)n1cc2c3c(cccc31)[C@H]1C[C@@H](C(=O)NC3CCCC3)CN(C)[C@@H]1C2` yielded a -Log KB of 10.3.

For `CC(C)Cn1cc2c3c(cccc31)[C@H]1C[C@@H](C(=O)NC3CCCCC3)CN(C)[C@@H]1C2`, the -Log KB is < 7.

Consider `CCn1cc2c3c(cccc31)[C@H]1C[C@@H](NC(=O)C3CCC(OC)CC3)CN(C)[C@@H]1C2` (stereo partly specified), for which the -Log KB worked out at 9.43.

With `CCn1cc2c3c(cccc31)[C@H]1C[C@@H](C(=O)NC3CCCCC3)CN(C)[C@@H]1C2`, the -Log KB was determined as 9.25.

`CC(C)n1cc2c3c(cccc31)[C@H]1C[C@@H](CC(=O)NC3CCCCC3)CN(C)[C@@H]1C2` had a -Log KB of 8.88.

With `CC(C)Cn1cc2c3c(cccc31)[C@H]1C[C@@H](C(=O)NC3CCCC3)CN(C)[C@@H]1C2`, the -Log KB was < 7.

Compound `COC1CCC(C(=O)N[C@@H]2C[C@@H]3c4cccc5c4c(cn5C)C[C@H]3N(C)C2)CC1` (stereo partly specified) showed a -Log KB of 8.71.

In turn, `CN1C[C@H](C(N)=O)C[C@@H]2c3cccc4c3c(cn4C)C[C@H]21` registered a -Log KB of 7.81.

Regarding `CCCCCCCCn1cc2c3c(cccc31)[C@H]1C[C@@H](C(=O)NC3CCCCC3)CN(C)[C@@H]1C2`, the -Log KB is < 7.

Compound `CC(C)n1cc2c3c(cccc31)[C@H]1C[C@@H](C(N)=O)CN(C)[C@@H]1C2` displayed a -Log KB of 8.7.

Compound `CN1C[C@H](C(=O)NC2CCCCC2)C[C@@H]2c3cccc4[nH]cc(c34)C[C@H]21` came in with a -Log KB of 9.24.

For `CN1C[C@H](C(=O)NC2CCCCC2)C[C@@H]2c3cccc4c3c(cn4Cc3ccccc3)C[C@H]21`, the -Log KB was < 7.

The compound `CN1C[C@H](C(=O)NC2CCCC2)C[C@@H]2c3cccc4c3c(cn4C)C[C@H]21` registered a -Log KB of 9.23.

Source of the values: ChEMBL document CHEMBL1124822, “(8 beta)-6-methylergoline amide derivatives as serotonin antagonists: N1-substituent effects on vascular 5HT2 receptor activity” (J Med Chem, 1990).
